Consider one compound from ChEMBL document CHEMBL4376878, “Potent Thiophene Antagonists of Human Complement C3a Receptor with Anti-Inflammatory Activity” (J Med Chem, 2020).

pEC50, pIC50: −log10 of the molar value. The source made the active and inactive calls. The rule behind the calls is not given here.

In data set [1] the target is T1, C3a anaphylatoxin chemotactic receptor (Homo sapiens, UniProt Q16581).
T1 sequence (Q16581 whole entry): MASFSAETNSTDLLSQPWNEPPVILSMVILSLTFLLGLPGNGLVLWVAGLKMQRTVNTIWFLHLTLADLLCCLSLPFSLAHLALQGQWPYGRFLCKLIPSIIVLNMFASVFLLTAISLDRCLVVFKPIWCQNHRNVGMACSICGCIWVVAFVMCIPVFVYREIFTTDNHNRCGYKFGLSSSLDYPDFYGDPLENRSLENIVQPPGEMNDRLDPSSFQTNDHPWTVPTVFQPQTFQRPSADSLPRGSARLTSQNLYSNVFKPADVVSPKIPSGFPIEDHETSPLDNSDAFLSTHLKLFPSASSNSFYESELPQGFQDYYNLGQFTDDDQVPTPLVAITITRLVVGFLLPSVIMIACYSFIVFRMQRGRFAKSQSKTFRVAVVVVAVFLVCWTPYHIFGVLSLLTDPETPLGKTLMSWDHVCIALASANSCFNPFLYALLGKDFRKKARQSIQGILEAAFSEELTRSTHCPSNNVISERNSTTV
The data set can be described thus: Agonist activity at C3a receptor in human MDM cells assessed as induction of intracellular calcium release measured at 1 sec interval for => 200 secs by Fluo-3 AM dye-based FLIPR assay. The class given is cell-based. The essentials:
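HMDMs were differentiated from CD14⁺ monocytes with M-CSF (100 ng/mL) for 7 days and seeded overnight at 5 × 10⁴ cells/well. Cells were loaded with 4 μM Fluo-3 AM for 1 h at 37 °C, then placed in HBSS with 2.5 mM probenecid and 20 mM HEPES, pH 7.4. Agonist was added on FLIPR and read at ex 495/em 520 nm. EC50 is relative to the maximum from 1 μM C3a; n ≥ 3.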

The target in data set [2] is T2, C5a anaphylatoxin chemotactic receptor 1 (Homo sapiens) (UniProt P21730).
T2 sequence (whole entry): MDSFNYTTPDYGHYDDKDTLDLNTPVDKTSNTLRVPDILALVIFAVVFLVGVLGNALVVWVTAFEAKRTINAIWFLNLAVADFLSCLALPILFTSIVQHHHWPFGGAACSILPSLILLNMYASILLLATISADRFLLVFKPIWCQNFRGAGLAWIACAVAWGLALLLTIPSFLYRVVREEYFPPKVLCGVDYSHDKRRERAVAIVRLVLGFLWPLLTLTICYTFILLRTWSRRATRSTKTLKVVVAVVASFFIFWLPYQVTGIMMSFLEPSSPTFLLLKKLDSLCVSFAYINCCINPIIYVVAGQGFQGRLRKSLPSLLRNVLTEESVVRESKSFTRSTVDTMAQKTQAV
Briefly: Antagonist activity at C5a receptor in human MDM cells assessed as inhibition of C5a-induced intracellular calcium release preincubated for 30 mins followed by C5a addition and measured at 1 sec interval for => 200 secs by Fluo-3 AM dye-based FLIPR assay. The class given is functional, cell-based. In outline: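 HMDMs from CD14+ monocytes after 7 days in M-CSF; 5 × 10⁴ cells/well seeded overnight. Cells loaded 1 h at 37 °C with 4 μM Fluo-3 AM, then washed into HBSS with 2.5 mM probenecid and 20 mM HEPES, pH 7.4. Antagonist preincubated 30 min at 37 °C before C5a. Fluorescence (ex 495/em 520 nm) read every 1 s for ≥200 s.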

A short description of data set [3]: Stability of the compound in rat plasma at 1 mM measured after 4 hrs by LC-MS analysis. The class given is ADME, cell-free. The essentials:
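Compound added to rat plasma from 1 mM DMSO stock (stock concentration) and incubated at 37 °C. Samples taken at 0, 5, 15, 30, 60, 120 and 240 min, quenched in MeCN/H₂O 9:1, centrifuged and analyzed by LC-MS. Plasma activity checked with SLIGRL-NH₂.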

The target in data set [4] is T3, C3a anaphylatoxin chemotactic receptor (Homo sapiens) (UniProt Q16581).
T3 sequence (whole entry): T1 sequence (Q16581 whole entry)
The data set can be described thus: (§1) Antagonist at C3a receptor in human LAD2 cells assessed as inhibition of C3a-induced beta-hexosaminidase release preincubated for 30 mins followed by C3a addition. The class given is cell-based. The essentials:
(§2)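 LAD2 mast cells grown with SCF, 1 × 10⁴ cells/well seeded overnight and presensitized overnight with IgE (100 ng/mL). Compounds preincubated 30 min at 37 °C in 0.1 M HEPES pH 7.4, then C3a added and β-hexosaminidase release measured. IC50 is concentration inhibiting 50% of release induced by 100 nM C3a; n ≥ 3.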

The target in data set [5] is T1, C3a anaphylatoxin chemotactic receptor. Described as §1. The class given is cell-based. In outline: as §2
For data set [6], the target named is T3, C3a anaphylatoxin chemotactic receptor (Homo sapiens). The data set can be described thus: Potency index, ratio of SB290157 IC50 to test compound IC50 for antagonist activity at C3a receptor in human LAD2 cells assessed as inhibition of C3a-induced beta-hexosaminidase release. The class given is cell-based.
Data set [7] in a line: Tmax in Wistar rat at 10 mg/kg, po by LC-MS/MS analysis. To be noted: in vivo. The class given is ADME, organism-based. In outline: (§3)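 Male Wistar rats with jugular vein catheter, fasted overnight; dosed p.o. by gavage in olive oil or i.v. via catheter in 50% DMSO. Blood drawn from conscious unrestrained rats 5 min before dosing, then 5, 15, 30 min and 1–8 h after. Volume replaced with heparinized saline. Rats fed after 4 h sample. n = 3 per route.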

The nature of data set [8]: Cmax in Wistar rat at 10 mg/kg, po by LC-MS/MS analysis. Also noted: dose 10 mg/kg, route oral. The class given is ADME, organism-based. Conditions: in vivo. The essentials: as §3
A short description of data set [9]: AUC (0 to 8 hrs) in Wistar rat at 1 mg/kg, iv by LC-MS/MS analysis. Conditions: in vivo. Also noted: time < 8 hr, dose 1 mg/kg, route intravenous. The class given is ADME, organism-based. The essentials: as §3
Data set [10] relates to Rattus norvegicus. Briefly: Antiinflammatory activity in Wistar rat model of BR103-induced paw edema assessed as reduction in Il10 gene expression at 10 mg/kg, po administered via gavage pretreated for 2 hrs followed by BR103 challenge and measured after 30 mins by SYBR green dye based RT-PCR analysis. The class given is functional, organism-based. The essentials: (§4)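 Rats given 10 mg/kg p.o. in olive oil 2 h before i.pl. BR103 (350 μg/paw). Paws collected 0.5 h after agonist and homogenized in TRIsure for RNA. qPCR run in duplicate, normalized to Hprt, with fold change relative to sham. n = 3–5 male Wistar rats per group.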

Data set [11] relates to Rattus norvegicus. The data set can be described thus: Antiinflammatory activity in Wistar rat model of BR103-induced paw edema assessed as reduction in Cd244 gene expression at 10 mg/kg, po administered via gavage pretreated for 2 hrs followed by BR103 challenge and measured after 30 mins by SYBR green dye based RT-PCR analysis. The class given is functional, organism-based. In outline:
as §4

Data set [12] has as its system Rattus norvegicus. The data set can be described thus: Antiinflammatory activity in Wistar rat model of BR103-induced paw edema assessed as reduction in number of ED1-positive macrophages at 10 mg/kg, po administered via gavage pretreated for 2 hrs followed by BR103 challenge and measured after 30 mins by immunohistochemical analysis. The class given is functional, organism-based. In outline: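 Male Wistar rats 7–8 weeks old, given 10 mg/kg p.o. in olive oil 2 h before i.pl. BR103 (350 μg/paw). Sham/control received olive oil. Left paw plantar tissue taken 30 min after agonist and fixed in formalin. Frozen 5 μm sections stained with alcian blue/safranin O, or immunostained for tryptase, histamine or ED1. Positive cells quantified; n = 5 per group, one-way ANOVA.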

Data set [13] concerns Rattus norvegicus. Briefly: Antiinflammatory activity in Wistar rat model of BR103-induced paw edema assessed as reduction in hind paw swelling at 10 to 30 mg/kg, po administered via gavage pretreated for 2 hrs followed by BR103 challenge and measured after 30 mins by digital caliper method.

Turning to `Cc1cc(C(c2ccc(Cl)cc2)c2ccc(Cl)cc2)sc1C(=O)N[C@@H](CCCNC(=N)N)C(=O)O`, the pEC50 in data set [1] (read-out: EC50) was under 4.00. Also, the EC50 in [1] (read-out: pEC50 (converted)) is over 100 µM. Also, the inhibition result in data set [2] is “inactive”. Further, the Stability entry in data set [3] is reported as “Stable”. Besides, the inhibition result in data set [4] was “Dose-dependent effect”. Besides, the pIC50 in [5] was 8.10. Also, in data set [6], the Ratio IC50 came to 100. Besides, the Tmax in data set [7] stood at 5 h. This compound also came in with a Cmax in [8] of 88 ng/mL. This compound showed an AUC(0-t) at 8 h in data set [9] of 3800 ng·h/mL. Also, the outcome in the data set with Rattus norvegicus [10], with Rattus norvegicus [11] and in the data set on Rattus norvegicus [12] was Active. Besides, the result with Rattus norvegicus [13] was inactive.
